Values after ≈ are worked out from the molar mass of the structure shown. Active and inactive are the calls of the source. No cut-off for these calls is given here.
Tests used:
[1] = system: Mycobacterium tuberculosis; experiment: Antimycobacterial activity against Mycobacterium tuberculosis H37Rv assessed as growth inhibition at 1 ug/ml after 7 days incubation by Alamar Blue staining-based broth microdilution assay; format: functional; settings: 168 h, read-out: GI
[2] = system: Mycobacterium tuberculosis; experiment: Antimycobacterial activity against Mycobacterium tuberculosis H37Rv assessed as growth inhibition after 7 days incubation by Alamar Blue staining-based broth microdilution assay; format: functional; settings: 168 h
Summary of the method: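 Mid-log Mtb H37Rv grown in 7H9 with 10% OADC and 0.05% Tween-80, added to 2-fold serial dilutions of DMSO-stocked compound at OD600 0.005. Incubated 6 days at 37 °C, then Alamar Blue added for a further 24 h at 37 °C. Colour change read by eye; MIC99 taken in triplicate.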

[3] = system: Vero; experiment: Cytotoxicity against African green monkey Vero cells […] by MTT assay; format: cell-based; settings: Chlorocebus sabaeus
[4] = system: Mycobacterium tuberculosis; experiment: Inhibition of Mycobacterium tuberculosis FtsZ polymerization assessed as 90 degrees light scattering by fluorescence system
Summary of the method: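 His-tagged Mtb-FtsZ at 15 μM, Ni-resin and size-exclusion purified, preincubated with DMSO-stocked compound for up to 300 s. Buffer was 50 mM MES pH 6.5, 100 mM KCl, 5 mM MgCl2. Polymerization started with 100 μM GTP. 90° light scattering recorded at 30 °C, excitation/emission 400 nm, for up to 30 min.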

[5] = Binding affinity to Mycobacterium tuberculosis FtsZ assessed as fluorescence intensity at emission maximum 427.9 nm
Summary of the method: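 Fluorescence of compound held at 100 μM, titrated with His-tagged Mtb-FtsZ expressed in E. coli BL21(DE3). FtsZ was Ni-resin purified and dialysed into Tris storage buffer. Run in 50 mM MES, 100 mM KCl, 5 mM MgCl2, with no GTP. Excitation 316 nm, emission 427.9 nm. Kd obtained by fitting ΔF = (ΔFmax × L)/(Kd + L).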

[6] = system: Mycobacterium tuberculosis; experiment: Inhibition of Mycobacterium tuberculosis FtsZ polymerization assessed as reduction in length, density and aggregation of polymer at 40 to 80 uM by Transmission electron microscopy in presence of 25 uM GTP
Summary of the method: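 Mtb-FtsZ at 5 μM, Ni-NTA purified, held 15 min on ice with ethanol-stocked compound in 50 mM MES pH 6.5, 5 mM MgCl2, 100 mM KCl. GTP added to 25 μM final, then 30 min at 37 °C. Sample diluted 2-fold, negatively stained with 1% uranyl acetate on carbon-coated grids, imaged at 80 kV at 23,000x and 49,000x.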

SMILES | inhibition of growth at 1 µg/mL [1] | MIC [2] | IC50 [3] | other results
Cc1ccc(C(=O)Nc2cc3nc(C4CCCCC4)[nH]c3cc2Oc2ccc(F)cc2)cc1 | 36% | 1.56 µg/mL (≈ 3.52 µM) | 26 µM | 
CCN(CC)c1cc2[nH]c(C3CCCCC3)nc2cc1NC(=O)c1ccc(OC)cc1 |  | 3.1 µg/mL (≈ 7.37 µM) |  | 
CCCOC(=O)Nc1cc2nc(C3CCCCC3)[nH]c2cc1SCc1ccccc1 | 28% |  |  | 
C=CCCC(=O)Nc1cc2nc(C3CCCCC3)[nH]c2cc1Sc1ccccc1 | 56% |  |  | 
CCCCOC(=O)Nc1cc2nc(C3CCCCC3)[nH]c2cc1N1CCCC1 |  | 0.39 µg/mL (≈ 1.01 µM) |  | 
CCCCSc1cc2[nH]c(C3CCCCC3)nc2cc1NC(=O)c1ccc(C(C)(C)C)cc1 | 45% |  |  | 
CC(C)(C)c1ccc(C(=O)Nc2cc3nc(C4CCCCC4)[nH]c3cc2SCc2ccccc2)cc1 | 52% | 12.5 µg/mL (≈ 25.1 µM) | > 200 µM | 
CCCCSc1cc2[nH]c(C3CCCCC3)nc2cc1NS(=O)(=O)c1ccccc1 | 42% |  |  | 
Cc1ccc(C(=O)Nc2cc3nc(C4CCCCC4)[nH]c3cc2Sc2ccccc2)cc1 | 31% | 6.25 µg/mL (≈ 14.2 µM) | 6.25 µM | 
C=CCCC(=O)Nc1cc2nc(C3CCCCC3)[nH]c2cc1SCc1ccccc1 | 64% |  |  | 
CCCCSc1cc2[nH]c(C3CCCCC3)nc2cc1NC(=O)c1ccc(F)cc1F | 51% | 1.25 µg/mL (≈ 2.82 µM) | > 200 µM | 
CCCCOC(=O)Nc1cc2nc(C3CCCCC3)[nH]c2cc1N(CC)CC |  | 0.78 µg/mL (≈ 2.02 µM) |  | 
CC(C)(C)c1ccc(C(=O)Nc2cc3nc(C4CCCCC4)[nH]c3cc2Sc2ccccc2)cc1 | 42% |  |  | 
O=C(Nc1cc2nc(C3CCCCC3)[nH]c2cc1Oc1ccc(F)cc1)c1ccc(F)cc1F | 44% | 12.5 µg/mL (≈ 26.9 µM) | > 200 µM | inhibition [4]: Dose-dependent effect
C=CCCC(=O)Nc1cc2nc(C3CCCCC3)[nH]c2cc1Oc1ccc(F)cc1 | 54% | 12.5 µg/mL (≈ 30.7 µM) | > 200 µM | 
C=CCCC(=O)Nc1cc2nc(C3CCCCC3)[nH]c2cc1OCCCC | 28% |  |  | 
CCOc1cc2[nH]c(C3CCCCC3)nc2cc1NC(=O)c1ccc(C)cc1 | 65% |  |  | 
COc1ccc(C(=O)Nc2cc3nc(C4CCCCC4)[nH]c3cc2Oc2ccc(F)cc2)cc1 |  | 3.13 µg/mL (≈ 6.81 µM) | 40 µM | 
C=CCCC(=O)Nc1cc2nc(C3CCCCC3)[nH]c2cc1SCCCC | 52% |  |  | 
CCCCOC(=O)Nc1cc2nc(C3CCCCC3)[nH]c2cc1Oc1ccc(F)cc1 |  | 0.63 µg/mL (≈ 1.48 µM) | 60 µM | inhibition [4]: Dose-dependent effect; Kd [5]: 1320 nM; inhibition [6]: Active
O=S(=O)(Nc1cc2nc(C3CCCCC3)[nH]c2cc1SCc1ccccc1)c1ccccc1 | 30% |  |  | 
CCCOC(=O)Nc1cc2nc(C3CCCCC3)[nH]c2cc1Sc1ccc(F)cc1 | 46% |  |  | 
CCCCSc1cc2[nH]c(C3CCCCC3)nc2cc1NC(=O)OCCC | 38% | 1.25 µg/mL (≈ 3.21 µM) | 75 µM | 
O=S(=O)(Nc1cc2nc(C3CCCCC3)[nH]c2cc1Sc1ccc(F)cc1)c1ccccc1 | 30% |  |  | 
C=CCCC(=O)Nc1cc2nc(C3CCCCC3)[nH]c2cc1Sc1ccc(F)cc1 | 41% |  |  | 
CCCCSc1cc2[nH]c(C3CCCCC3)nc2cc1NC(=O)c1ccc(C)cc1 | 53% |  | > 200 µM | 
CCCCSc1cc2[nH]c(C3CCCCC3)nc2cc1NC(=O)CCc1ccccc1 | 33% |  |  | 

Reference: ChEMBL document CHEMBL3259749, “Design, synthesis and evaluation of novel 2,5,6-trisubstituted benzimidazoles targeting FtsZ as antitubercular agents” (Bioorg Med Chem, 2014)
